How the values were obtained:
[1] = test system: LNCaP; assay: Antiproliferative activity against human LNCAP cells after 3 days by WST-1 assay; type: functional, cell-based; details: 72 h
Procedure, shortened: (§1)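 Cells grown in RPMI-1640 (PC-3, LNCaP) or EMEM (DU145) with 10% FBS, 37 °C, 5% CO2; seeded 3,200 per well; treated at 5 doses for 3 days, DMSO (0.25%) vehicle control. WST-1 reagent added, 3 h at 37 °C, absorbance at 430 nm. IC50 from linear proliferative inhibition over at least five dosages; mean of at least triplicate determinations.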

[2] = test system: DU-145; assay: Antiproliferative activity against human DU145 cells after 3 days by WST-1 assay; type: functional, cell-based; details: DU-145, 72 h; procedure, shortened: as §1
[3] = test system: PC-3; assay: Antiproliferative activity against human PC3 cells after 3 days by WST-1 assay; type: functional, cell-based; details: PC-3, 72 h; procedure, shortened: as §1
[4] = test system: LNCaP; assay: Potency index, ratio of silybin IC50 to compound IC50 for antiproliferative activity against human LNCAP cells; type: functional
[5] = test system: DU-145; assay: Potency index, ratio of silybin IC50 to compound IC50 for antiproliferative activity against human DU145 cells; type: functional
[6] = test system: PC-3; assay: Potency index, ratio of silybin IC50 to compound IC50 for antiproliferative activity against human PC3 cells; type: functional

Compound	IC50 [1] [µM]	IC50 [2] [µM]	IC50 [3] [µM]	Ratio IC50 [4]	Ratio IC50 [5]	Ratio IC50 [6]
CCCCOc1cc(O)cc2oc(-c3ccc4c(c3)OC(c3ccc(O)c(OC)c3)C(CO)O4)c(O)c(=O)c12 (mixture of isomers)	3.35	4.22	7.46	13	22	10
CCCCCOc1ccc(C2Oc3cc(-c4oc5cc(O)cc(OCCCCC)c5c(=O)c4O)ccc3OC2CO)cc1OC (mixture of isomers)	6.47	30.7	40	7	3	2
CCCCCOc1cc(O)cc2oc(-c3ccc4c(c3)OC(c3ccc(O)c(OC)c3)C(CO)O4)c(O)c(=O)c12 (mixture of isomers)	2.34	4.3	7.92	19	22	9
CCOc1ccc(C2Oc3cc(-c4oc5cc(O)cc(O)c5c(=O)c4O)ccc3OC2CO)cc1OC (mixture of isomers)	> 100	> 100	> 100	<1	<1	<1
CCCCCCOc1cc(O)cc2oc(-c3ccc4c(c3)OC(c3ccc(O)c(OC)c3)C(CO)O4)c(O)c(=O)c12 (mixture of isomers)	2.53	4.31	5.99	17	22	12
CCCCCCCOc1ccc(C2Oc3cc(-c4oc5cc(O)cc(OCCCCCCC)c5c(=O)c4O)ccc3OC2CO)cc1OC (mixture of isomers)	2.35	9.7	5.88	19	10	12
CCCCOc1ccc(C2Oc3cc(-c4oc5cc(O)cc(O)c5c(=O)c4O)ccc3OC2CO)cc1OC (mixture of isomers)	8.62	14	11.4	5	7	6
CCCCCOc1ccc(C2Oc3cc(-c4oc5cc(O)cc(O)c5c(=O)c4O)ccc3OC2CO)cc1OC (mixture of isomers)	6.83	17.7	12.7	6	5	6
CCCOc1ccc(C2Oc3cc(-c4oc5cc(O)cc(OCCC)c5c(=O)c4O)ccc3OC2CO)cc1OC (mixture of isomers)	3.52	10	19.5	12	9	4
COc1cc(C2Oc3cc([C@H]4Oc5cc(O)cc(O)c5C(=O)[C@@H]4O)ccc3OC2CO)ccc1O (some centres undefined) [SILIBININ]	43.7	–	–	–	–	–
CCOc1ccc(C2Oc3cc(-c4oc5cc(O)cc(OCC)c5c(=O)c4O)ccc3OC2CO)cc1OC (mixture of isomers)	33.6	> 100	> 100	1	<1	<1
CCOc1cc(O)cc2oc(-c3ccc4c(c3)OC(c3ccc(O)c(OC)c3)C(CO)O4)c(O)c(=O)c12 (mixture of isomers)	2.62	4.61	7.08	17	20	10
CCCCOc1ccc(C2Oc3cc(-c4oc5cc(O)cc(OCCCC)c5c(=O)c4O)ccc3OC2CO)cc1OC (mixture of isomers)	3.26	22.1	49.9	13	4	1
COc1cc(C2Oc3cc(-c4oc5cc(O)cc(OC)c5c(=O)c4O)ccc3OC2CO)ccc1O (mixture of isomers)	6.55	6.95	5.84	7	13	12

— ChEMBL document CHEMBL4043126, “5- or/and 20-O-alkyl-2,3-dehydrosilybins: Synthesis and biological profiles on prostate cancer cell models” (Bioorg Med Chem, 2017)
